# This is a sample that favours compounds with a hit; in the whole collection about 3% have one here.
# NR3A LBD binder: modulators (binders) of human NR3A ligand-binding domain; NR3A LBD differential scanning fluorimetry, Tm shift; 0% = protein alone, 100% = glycine-bound protein; Tm shift relative to glycine control, % at 25 µM; 2.5% of 340,000 active; AID 1259313;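 active = melting temperature shift of at least 10% of the positive control shift, at one fixed dose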
# Lipid droplet: modulators of hepatic lipid droplet formation | AML12 mouse hepatocytes, oleate lipid droplets, BODIPY imaging | inhibition, % at 6.5 µM | 0.4% of 240,000 active | AID 1656;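 active = lipid droplet intensity inhibited by at least 50%, with more than 500 cells counted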
#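 Technique: fluorescence imaging, 20x objective, two fields per well / Assay system: AML12 hepatocytes (mouse) / Measure: % inhibition of lipid droplet signal / Doses: 6.5 µM single-point dosing / Incubation: overnight exposure / Reagent: 100 µM oleic acid challenge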
# JMJD2C inh: blocks human GASC-1 demethylase activity | 0.069% of 330,000 active | GST-JMJD2C(1-420) H3K9me3 demethylation, DELFIA europium | Q9H3R0 | AID 2099 | inhibition, % at 2.35 µM;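 active = more than half of a compound's replicate wells show inhibition beyond 50%, single wells judged on their own value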;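 also: signal counts dimethyl H3K9 product captured on neutravidin plate; 0% = median of DMSO wells and 100% = 0.3 times that DMSO median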
# NPR2 activator: GC-B (human) receptor activation. activation, % at 10 µM. AID 1920062. HEK293-GC-B cells, CNP EC30, cGMP TR-FRET; 0% at EC30 CNP, 100% saturating CNP. 0.11% of 370,000 active. P20594;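 active = activation at 10 µM reaching about 35% in either raw or pattern-adjusted values, limit read from the data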
# NPR1 activator: GC-A (human) enzyme activation; activation, % at 10 µM; 0.14% of 370,000 active; HEK293 GC-A cells, cGMP TR-FRET, EC30 ANP; 0% at EC30 ANP, 100% saturating ANP; in the data active = activation above about 40%
# Target sequence (P16066 whole entry, looked up): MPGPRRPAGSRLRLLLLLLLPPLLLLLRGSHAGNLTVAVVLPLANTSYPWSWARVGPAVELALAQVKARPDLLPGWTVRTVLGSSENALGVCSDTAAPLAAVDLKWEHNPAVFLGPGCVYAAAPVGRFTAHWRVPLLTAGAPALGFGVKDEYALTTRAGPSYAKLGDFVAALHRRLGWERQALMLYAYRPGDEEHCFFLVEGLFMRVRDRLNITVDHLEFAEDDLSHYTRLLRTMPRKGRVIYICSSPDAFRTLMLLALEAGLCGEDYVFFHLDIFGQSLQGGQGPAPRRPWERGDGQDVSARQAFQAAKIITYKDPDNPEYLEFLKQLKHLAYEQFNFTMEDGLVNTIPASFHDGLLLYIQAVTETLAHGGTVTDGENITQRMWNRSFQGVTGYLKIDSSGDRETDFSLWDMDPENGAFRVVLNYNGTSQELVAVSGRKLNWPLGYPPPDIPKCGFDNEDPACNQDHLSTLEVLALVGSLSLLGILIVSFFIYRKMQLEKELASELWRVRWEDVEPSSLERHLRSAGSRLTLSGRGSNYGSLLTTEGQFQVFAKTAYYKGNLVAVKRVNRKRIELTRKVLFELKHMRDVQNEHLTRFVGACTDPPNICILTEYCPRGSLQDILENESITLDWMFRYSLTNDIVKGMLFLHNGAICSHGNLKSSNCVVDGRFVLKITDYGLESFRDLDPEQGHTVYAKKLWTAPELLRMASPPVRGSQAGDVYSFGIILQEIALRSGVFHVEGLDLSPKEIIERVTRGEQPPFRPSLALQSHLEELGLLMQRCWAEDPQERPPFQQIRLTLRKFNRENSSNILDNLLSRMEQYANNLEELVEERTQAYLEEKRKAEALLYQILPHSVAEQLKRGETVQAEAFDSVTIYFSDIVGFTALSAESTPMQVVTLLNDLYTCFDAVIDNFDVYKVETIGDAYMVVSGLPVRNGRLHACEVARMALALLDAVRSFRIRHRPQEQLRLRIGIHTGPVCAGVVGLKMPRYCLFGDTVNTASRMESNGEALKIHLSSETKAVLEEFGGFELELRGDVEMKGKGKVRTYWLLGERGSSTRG
# aDG glyco up: alpha-DG glycosylation activation | Pro5-aDG cells, alpha-DG glycosylation AlphaScreen (IIH6); 0% Pro5, 100% B10-LARGE cell signal | activation, % at 10 µM | 0.22% of 360,000 active | AID 624168;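 active = activation of at least 8% versus controls, or a plate z-score of at least 8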;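 also: Pro5 are CHO cells carrying HIG-tagged alpha-DG that lacks glycosylation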
# Numbers without * were called inactive; ? = inconclusive; . = no result given.
SMILES,NR3A LBD binder,Lipid droplet,JMJD2C inh,NPR2 activator,NPR1 activator,aDG glyco up
COc1ccc(NC(=S)NCCC2=CCCCC2)cc1OC,-3,8,-2,1,5,0
O=C(Nc1ccc(F)cc1F)C1CCCN1S(=O)(=O)c1cccnc1 (stereo not drawn),.,.,.,-2,2,.
CN1CCN(S(=O)(=O)c2ccc(NC(=O)C(C)(C)C)cc2)CC1,11*,-3,14,6,0,0
O=[N+]([O-])c1ccc(/C=C/c2ccc3cccc([N+](=O)[O-])c3n2)cc1,23*,18,-1,-6,0,-1
CCOc1ccc(NC(=O)c2ccc(NC(=S)NC3CC3)cc2)cc1,31*,-12,8,-1,0,0
Cc1ccc(C(=O)NCCSc2ccc(Cl)cc2)cc1S(=O)(=O)Nc1ccccc1,22*,.,6,7,-6,0
N=c1n(CC(=O)c2cccc([N+](=O)[O-])c2)c2ccccc2n1Cc1ccccc1,-7,-33,61*,-5,0,2
CC1(C)CC(CC(=O)NC(=S)Nc2ccc([N+](=O)[O-])cc2)C(=O)O1 (stereo not drawn),10*,.,?,0,0,0
CCn1ncc(Br)c1C(=O)Nc1ccc(F)cc1F,5,6,4,2,-4,0
Nc1c(C(=O)NCC(O)c2ccccc2)cnn1-c1ccccc1 (stereo not drawn),.,.,.,0,2,.
CC(=O)Nc1nc2ncccn2c1-c1ccc(F)c(F)c1,.,.,.,3,6,.
COCc1nnc(NC(=O)c2ccc(NC(C)=O)cc2)s1,24*,6,3,-2,2,0
C[C@@H]1ON(C)[C@H]2C[C@H]3c4cc(-c5cc6ccccc6o5)ccc4CCN3C[C@@H]12,.,.,.,-3,6,.
O=C(Nc1ccccc1Cl)c1ccccc1Oc1ccc(C(F)(F)F)cc1[N+](=O)[O-],12*,.,2,-7,-8,0
COc1ccc(C(C2C(=O)CC(C)(C)CC2=O)C2C(=O)CC(C)(C)CC2=O)cc1COCC(F)(F)F,13*,9,1,0,7,0
CC(/C=N/NC(=O)c1nnn(-c2nonc2N)c1C(C)C)=C\c1ccco1,19*,-3,-2,2,6,0
COc1cc(/C=N/NC(=O)c2cccs2)ccc1OCc1ccccc1,19*,.,-7,26,13,1
O=C(Cc1csc(N2CCOCC2)n1)N/N=C/c1ccc(Cl)cc1Cl,-1,-12,0,-9,-6,0
CCNC(=O)c1ccc2c(c1)S(=O)(=O)c1ccccc1C2=O,0,.,51*,4,3,0
C[C@H](CO)N1C[C@H](C)[C@@H](CN(C)C(=O)Nc2ccc(C(F)(F)F)cc2)Oc2ccc(NS(=O)(=O)c3ccc(F)cc3)cc2C1=O,-6,.,-5,3,1,0
COC(=O)CSc1nc2nc(C)c(Br)cc2[nH]1,0,-2,-6,1,2,0
C=CCN1[C@@H](CC(C)C)COc2cccc(N3CCSCC3)c2S1(=O)=O,.,.,.,-12,-6,.
CCC(Oc1ccccc1)C(=O)Nc1ccccc1C(=O)N1CCN(C)CC1 (stereo not drawn),11*,-1,-8,0,1,0
CN(c1ccccc1)S(=O)(=O)c1ccc(NC(=O)CC(=O)c2ccccc2)cc1,16*,.,.,3,0,0
O=C(C(=O)c1cc(Br)ccc1O)c1cc(Br)ccc1O,20*,.,.,0,13,0
SMILES,NR3A LBD binder,Lipid droplet,JMJD2C inh,NPR2 activator,NPR1 activator,aDG glyco up
CC(=O)N1CCN(C2=NC(=O)N(c3ccc(Br)cc3)C(=O)C2)CC1,.,.,.,-5,5,.
COc1ccccc1C(=O)NNC(=O)CN(C)S(=O)(=O)c1ccc(Cl)cc1,.,.,.,-1,0,0
O=C(Nc1nc(-c2cccs2)cs1)c1ccc(Cl)cc1,11*,3,-24,2,1,0
Cc1cccc(Nc2nnc(SCC(=O)c3ccc(O)cc3O)s2)c1,33*,-4,-6,-8,-2,0
Cc1csc(NC(=O)CSc2nc(C)nc3c2c(=O)n(C)c(=O)n3C)n1,-1,-1,-10,37*,28,0
CCOC(=O)C1C(C(=O)OC)=C(c2ccc(OC)cc2)c2ccccc2N1S(=O)(=O)C(F)(F)F (stereo not drawn),11*,.,.,4,7,0
CCOC(=O)CN1C(=O)/C(=C/c2c(F)cccc2Cl)Oc2ccccc21,1,.,-1,2,-7,0
Cc1cccc(NC(=O)CSc2nsc(SCC(=O)Nc3cccc(C)c3)c2C#N)c1,14*,-10,-8,6,0,0
COc1ccc2ccccc2c1/C=N\NC(=O)c1ccc(C)s1,-10,-8,0,-2,-5,0
N#Cc1ccc(NC(=O)Nc2ccc(Cl)cc2)cc1,34*,-22,3,7,14,2
C/C(=N\N1CCN(C2c3ccccc3-c3ccccc32)CC1)c1ccncc1,15*,.,1,-4,-2,0
CCOc1ccc(NC(=S)NNC(=S)Nc2cccc(C(F)(F)F)c2)cc1,20*,2,-4,3,4,0
Cc1ccc(NC(=O)CSc2nnc(NC(=O)C3CC3)s2)cc1C,21*,-1,-4,0,1,0
CCOc1ccc(C(=O)N/N=C/c2ccc(SC)cc2)cc1,0,2,-1,0,5,0
Cc1c(N=C2C=CC(=O)c3ccccc32)c(=O)n(-c2ccccc2)n1C,0,-5,-7,3,73*,0
CCCCCN1CCCCC(NC(=O)C(C)(C)C)C1=O (stereo not drawn),.,.,.,-2,3,.
Cc1cccc(C(=O)OCC(=O)c2c(C)[nH]c3ccccc23)c1O,29*,.,-9,-8,-1,0
O=C(C[C@H]1C[C@H](C(=O)N2CCOCC2)[C@@]2(CCC3CCCC3)c3[nH]c4cc(-c5ccco5)ccc4c3CCN2C1=O)NCc1ccco1,-1,.,.,-2,-7,0
COc1cc(/C=N/NC(N)=S)ccc1OCc1ccc(C)cc1,25*,10,-7,-8,1,-1
CCOc1ccc(S(=O)(=O)N2CCOCC2)cc1NC(=O)CSCC(=O)Nc1ccc(OC)cc1,0,.,.,-3,-7,0
